Source: PubChem (several laboratories)
A selection: hits, their analogues and other compounds. The true share with any hit is near 3%.
KLK7 zymogen act: proKLK7 (human) activation, primary screen; purified proKLK7, EDANS-DABCYL substrate fluorescence; 100% is mature enzyme control, 0% vehicle; P49862; AID 652039; hit rate 0.9% among 370,000; activation, % at 7 µM;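 active means activation above the mean of all tested compounds plus 3 SD, computed per campaign excluding outliers beyond control limits, cut at about 13% in these data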
PLC-beta3 inh: blocks human PLC-beta3 enzyme activity. Purified PLC-beta3, fluorogenic substrate, fluorescence. inhibition, % at 12.2 µM. hit rate 0.18% among 370,000. AID 720704; in the data active means inhibition above about 11%
NRP1-CendR mod: alters CendR peptide binding to human NRP-1. O14786. FAM-RPARPAR peptide binding to NRP-1, fluorescence polarization. inhibition, % at 25 µM. hit rate 0.85% among 360,000. AID 602438;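 active means inhibition or corrected inhibition above about 18%, plus a signal ratio from 0.5 to 1.5, limit read from the data, passing the limit was not always enough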
Target sequence (O14786 whole entry, looked up): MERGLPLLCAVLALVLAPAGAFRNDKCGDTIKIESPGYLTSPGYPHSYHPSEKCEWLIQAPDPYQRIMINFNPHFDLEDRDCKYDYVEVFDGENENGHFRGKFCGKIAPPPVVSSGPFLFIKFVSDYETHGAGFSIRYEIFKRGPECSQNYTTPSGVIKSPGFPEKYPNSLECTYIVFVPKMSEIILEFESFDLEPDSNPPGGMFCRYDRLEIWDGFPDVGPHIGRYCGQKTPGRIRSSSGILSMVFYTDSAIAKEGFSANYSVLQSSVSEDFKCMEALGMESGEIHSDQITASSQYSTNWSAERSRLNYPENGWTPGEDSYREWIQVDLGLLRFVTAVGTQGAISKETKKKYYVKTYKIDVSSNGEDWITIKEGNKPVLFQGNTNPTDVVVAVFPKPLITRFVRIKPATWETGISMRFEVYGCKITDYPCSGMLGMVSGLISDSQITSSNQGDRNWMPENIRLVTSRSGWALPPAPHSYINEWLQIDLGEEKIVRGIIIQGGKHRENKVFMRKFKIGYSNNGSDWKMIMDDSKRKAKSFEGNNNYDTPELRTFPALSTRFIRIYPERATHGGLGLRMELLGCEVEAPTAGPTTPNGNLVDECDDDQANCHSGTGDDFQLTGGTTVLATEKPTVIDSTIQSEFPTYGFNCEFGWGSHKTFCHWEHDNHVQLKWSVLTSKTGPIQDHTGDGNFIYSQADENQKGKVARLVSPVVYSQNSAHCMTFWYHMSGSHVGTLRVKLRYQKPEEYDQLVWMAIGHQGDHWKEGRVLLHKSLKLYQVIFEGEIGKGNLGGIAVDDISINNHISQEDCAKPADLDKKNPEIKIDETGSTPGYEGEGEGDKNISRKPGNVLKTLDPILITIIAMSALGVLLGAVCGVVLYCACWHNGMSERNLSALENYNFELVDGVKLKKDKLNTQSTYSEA
Tn7 DDE FP: disrupts Tn7 cyclic peptide binding to fibrin D-Dimer-E complex; FP displacement of FITC-Tn7 peptide from fibrin DD(E); 0% = median of compound wells per plate; inhibition, % at 8.3 µM; hit rate 0.13% among 370,000;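 active means inhibition above the mean of compounds falling within the control limits plus 3 SD of them, cut at about 14% in these data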
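Assay system: Fibrin-DD(E) protein isolated from polymerized human fibrin clots; read-out basis: percent inhibition; medium: Tris/NaCl/CaCl2 buffer, pH 7.8; signal: FP measurement; incubation: 10 min plus 3 h, room temperature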
DDE Tn6 FP inh: DD(E)-Tn6 binding inhibition, primary FP screen | P02675 | Fibrin DD(E) TRITC-Tn6 fluorescence polarization displacement | inhibition, % at 8.3 µM | hit rate 0.21% among 370,000 | AID 720509;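 active means inhibition above a per-campaign cutoff: mean of compounds within control limits plus 3 SD, cut at about 15% in these data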
PLCg1 inh: inhibitors of human phospholipase C gamma1; P19174; purified PLC-gamma1, fluorogenic substrate, fluorescence; inhibition, % at 12.2 µM; hit rate 0.84% among 370,000; in the data active means inhibition above about 9.5%
proKLK7 act conf: confirmation of human kallikrein-7 zymogen activators. AID 686949. purified proKLK7, EDANS-DABCYL substrate fluorescence; scaled: vehicle 0, mature enzyme 100. shares compounds with KLK7 zymogen act. activation, % at 7 µM. hit rate 68% among 3,200;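 active means activation, as change over the incubation, above the mean of all tested compounds plus 3 SD, cut at about 13% in these data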
EDANS interfere: counter-screen for kallikrein-7 activators: EDANS-DABCYL optical interference | shares compounds with KLK7 zymogen act | EDANS-DABCYL substrate fluorescence interference, no enzyme, 4 h; solvent 0%, active enzyme control 100% | activation, % at 7 µM | hit rate 80% among 3,200 | AID 686952;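 active means activation above the all-compound mean plus 3 SD, ignoring values outside control-based bounds, cut at about 4.8% in these data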;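 further: value is the 4 h activation minus the activation read at time zero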
Of the large screens only hits and unclear results are named; the others gave an inactive call (follow-up assays come after a bar, where shown).

CCOC(=O)c1[nH]c2cc(OC)c(OC)cc2c1NC(=O)CCN1CCSCC1	KLK7 zymogen act 15.8 | proKLK7 act conf inactive | EDANS interfere 8.7
COc1ccc(NC(=O)c2oc3ccccc3c2NC(=O)c2ccc(OC)c(OC)c2)c(OC)c1	none
COc1ccc(-c2cccc(NS(=O)(=O)c3cccc([N+](=O)[O-])c3)c2)nn1	none
CCCc1cc(=O)oc2c(CN3CCCC3)c(O)ccc12	KLK7 zymogen act 60 | proKLK7 act conf 72 | EDANS interfere 69
O=C(CS(=O)c1cccc(C(F)(F)F)c1)Nc1ccccc1Cl (stereo unspecified)	none
CC[C@@H]1C(c2ccccc2)=NN(c2ccc(Br)cc2)[C@H]1C(=O)N1CCOC1=O	KLK7 zymogen act 27.5 | proKLK7 act conf inactive | EDANS interfere inactive
CC(=O)N(C)c1nnc(-c2cnccn2)s1	none
O=C(CN1CCCC1)Nc1ccc(-c2nc3cc(NC(=O)CN4CCCC4)ccc3o2)cc1	KLK7 zymogen act 58.2 | proKLK7 act conf inactive | EDANS interfere inactive
CC(C)CNC(=O)C1CSCCS(=O)(=O)N1Cc1ccc(F)cc1 (stereo unspecified)	none (no result: NRP1-CendR mod)
COCCn1c(=S)[nH]c2ccc(N(C)C)cc2c1=O	KLK7 zymogen act 48.2 | proKLK7 act conf 76.0 | EDANS interfere 74.2
C=CCN(C(=O)[C@@H](C1CC1)[C@@H](O)c1ccc2ccccc2c1)c1ccccc1	none (no result: NRP1-CendR mod)
COc1ccc2oc(-c3ccncc3)cc(=O)c2c1	KLK7 zymogen act 21 | proKLK7 act conf 37 | EDANS interfere 33
CS(=O)(=O)N[C@@H]1C[C@@H]2O[C@H](CO)CC[C@@H]2O[C@@H]1CCc1ccc(/C=C/c2ccccc2)cc1	none (no result: NRP1-CendR mod)
COCC(=O)Nc1nc(-c2ccc([N+](=O)[O-])cc2)cs1	KLK7 zymogen act 109.2 | proKLK7 act conf inactive | EDANS interfere inactive
CC(=O)N=c1c(C#N)cc2c(=O)n3ccccc3nc2n1CCCOC(C)C	KLK7 zymogen act 35 | proKLK7 act conf inactive | EDANS interfere inactive
Nc1cccc(-c2cccc3nncn23)c1	KLK7 zymogen act 29 | proKLK7 act conf inactive | EDANS interfere inactive
C=C(C)/C=C1/CN(Cc2ccc3c(c2)OCO3)C(=N)N1C(=O)OCc1ccccc1	none (no result: NRP1-CendR mod)
O=C(CSc1nnc(-c2ccccc2)n1-c1ccccc1)Nc1cccc2ccccc12	none (no result: NRP1-CendR mod)
O=C(NCC1COc2ccccc2O1)c1ccc(NC(=O)c2c(Cl)cccc2Cl)cc1 (stereo unspecified)	none (no result: NRP1-CendR mod)
CCOc1nc(N=C(N)N)nc2c(C)cccc12	KLK7 zymogen act 21 | proKLK7 act conf inactive | EDANS interfere 17
CSc1nnc2c(n1)C[C@H](c1ccccc1)[C@@H](C)[C@@H](C(=O)N1CCCC1)C2	none (no result: NRP1-CendR mod)
COc1ccc(-n2c(SCC(=O)Nc3ccc4c(c3)OCCO4)nnc2-c2ccccc2)cc1	none (no result: NRP1-CendR mod)
C[C@@H](CCCCC1(C)OCCO1)CCC(=O)N(c1ccccc1)c1ccccc1	none (no result: NRP1-CendR mod)
CN1c2ccc(Cl)cc2C(=O)NC1C1CC=CCC1 (stereo unspecified)	KLK7 zymogen act 14.3 | proKLK7 act conf inactive | EDANS interfere inactive
Cc1cc(C(=O)NCc2cccs2)ccc1[N+](=O)[O-]	none
